By IC50 is commonly meant the concentration needed to halve the response being measured.

Test [1] deals with MDA-MB-231. The test is described as follows: Antiproliferative activity against human MDA-MB-231 cells after 48 hrs by MTT assay. It is filed as functional, cell-based. As to conditions: MDA-MB-231, 48 h. In outline: (§1)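 MTT antiproliferative screen on human colorectal adenocarcinoma HT-29 and breast cancer MDA-MB-231 cells. Cell growth inhibition IC50 was read from the dose-response curve.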
On the technique in general: Tetrazolium dyes change colour on reduction, which living cells bring about.

For test [2], the system named is HT-29. Put plainly: Antiproliferative activity against human HT-29 cells after 48 hrs by MTT assay. Type of test: functional, cell-based. The following applies: HT-29, 48 h. In outline:
as §1

The target of test [3] is Dihydroorotate dehydrogenase (quinone), mitochondrial (Homo sapiens, UniProt Q02127). The test is described as follows: Inhibition of human recombinant N-terminal His-tagged DHODH (31 to 395 residues) expressed in Escherichia coli using DHO as substrate measured after 20 mins by DCPI dye-based assay.
Chain of Dihydroorotate dehydrogenase (quinone), mitochondrial (Q02127 whole entry, the tested form may be a part): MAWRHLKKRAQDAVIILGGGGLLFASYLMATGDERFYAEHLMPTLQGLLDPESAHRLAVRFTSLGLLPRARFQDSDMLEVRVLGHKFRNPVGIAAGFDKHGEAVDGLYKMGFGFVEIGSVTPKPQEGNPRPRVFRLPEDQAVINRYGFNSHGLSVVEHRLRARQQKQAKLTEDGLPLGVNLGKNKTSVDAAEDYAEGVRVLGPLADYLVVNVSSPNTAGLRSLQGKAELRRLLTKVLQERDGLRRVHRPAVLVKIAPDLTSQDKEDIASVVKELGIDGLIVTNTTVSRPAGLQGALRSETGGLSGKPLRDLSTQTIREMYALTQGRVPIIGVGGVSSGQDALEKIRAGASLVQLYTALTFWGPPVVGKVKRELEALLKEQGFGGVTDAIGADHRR

Molecules are shown by their SMILES.

For the compound `COc1ccc(-c2cc(C(=O)OCc3ccccc3)c3cc(Cl)c(Cl)cc3n2)cc1`, the IC50 in test [1] turned out to be 39.2 µM; in test [2] it was 42.2 µM; in test [3] it was 3.34 µM.
The like results for `Clc1ccc(-c2cc(COCc3ccccc3)c3cc(Cl)c(Cl)cc3n2)cc1` were, in that order, over 100 µM, 16.8 µM and 1.22 µM.
The matching figures for `O=C(OCc1ccccc1)c1cc(-c2ccc(Cl)cc2)nc2cc(Cl)c(Cl)cc12`: over 100 µM, 48.7 µM and 7.48 µM.
The matching figures for `Cc1ccc2nc(-c3ccc(F)cc3)cc(COCc3ccccc3)c2c1`: over 100 µM, over 100 µM and 13.4 µM.
As to `Cc1ccc2nc(-c3ccc(Cl)cc3)cc(C(=O)OCc3ccccc3)c2c1`, the IC50 in test [1] was over 100 µM; in test [2], over 100 µM; in test [3] it was 7.37 µM.
`COc1ccc(-c2cc(COCc3ccccc3)c3cc(C)ccc3n2)cc1`: the IC50 in test [1] and in test [2] was over 100 µM in each case.
Consider `Cc1ccc2nc(-c3ccc(Cl)cc3)cc(COCc3ccccc3)c2c1`, for which the IC50 in test [1] and in test [2] was over 100 µM throughout.
For `Cc1ccc2nc(-c3ccc(F)cc3)cc(C(=O)OCc3ccccc3)c2c1`, the 50% inhibitory concentration (IC50) turned out to be 13.2 µM in test [1], 15.1 µM in test [2] and 1.56 µM in test [3].
Consider `Cc1c(-c2ccc(-c3ccccc3F)cc2)nc2ccc(F)cc2c1C(=O)O` [BREQUINAR SODIUM], for which the IC50 was 12.5 µM in test [1] and 14 µM in test [2].
With `COc1ccc(-c2cc(COCc3ccccc3)c3cc(Cl)c(Cl)cc3n2)cc1`, the IC50 in test [1] is over 100 µM; in test [2], over 100 µM; in test [3], 15.5 µM.
On to `COc1ccc(-c2cc(C(=O)OCc3ccccc3)c3cc(C)ccc3n2)cc1`, for which the IC50 amounted to 20.5 µM in test [1], 17.3 µM in test [2] and 1.96 µM in test [3].
For the compound `CC(=O)O[C@H]1C(=O)[C@@]2(C)[C@H]([C@H](OC(=O)c3ccccc3)[C@]3(O)C[C@H](OC(=O)[C@H](O)[C@@H](NC(=O)c4ccccc4)c4ccccc4)C(C)=C1C3(C)C)[C@]1(OC(C)=O)CO[C@@H]1C[C@@H]2O` [PACLITAXEL], the results for the half-maximal inhibitory concentration (IC50) in test [1] and in test [2] were 13.2 µM and 14.6 µM, respectively.

These data come from ChEMBL document CHEMBL4422683, “Synthesis of 2-,4,-6-, and/or 7-substituted quinoline derivatives as human dihydroorotate dehydrogenase (hDHODH) inhibitors and anticancer agents: 3D QSAR-assisted design” (Bioorg Med Chem Lett, 2019).
